ChEMBL document CHEMBL3576795, “Neolignans and other metabolites from Ocotea cymosa from the Madagascar rain forest and their biological activities” (J Nat Prod, 2015)
The source made the active and inactive calls. No cut-off for these calls is given here.

Experiments:
A2780 = assay: Antiproliferative against human A2780 cells after 2 days by AlamarBlue assay; assay type: functional, cell-based
Plasmodium falciparum [1] = assay: Antiplasmodium activity against chloroquine-resistant intraerythrocytic stage of Plasmodium falciparum Dd2 assessed as parasite growth inhibition after 72 hrs by SYBR Green I staining-based assay; assay type: functional, organism-based; settings: Dd2, 72 h
Summary of the method: (§1)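 Dd2 ring-stage cultures at 1% hematocrit and 1% parasitaemia were grown for 72 h at 37°C in 5.05% CO2/4.93% O2/90.2% N2 with increasing drug concentrations. Viability was read by SYBR Green I DNA quantitation in lysis buffer. IC50 was obtained by nonlinear regression and averaged over three independent runs, each in duplicate, ± S.E.M.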

Plasmodium falciparum [2] = assay: Antiplasmodium activity against Plasmodium falciparum Dd2; assay type: functional, organism-based; summary of the method: as §1
Aedes aegypti = assay: Insecticidal activity against Aedes aegypti assessed as mortality at 4 mg/ml after 3 days; assay type: functional; settings: 72 h
Summary of the method: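 A DMSO master stock of 4000 ppm was diluted with 90:10 water:acetone and robotically dispensed into six replicate plates. Plates were infested with about 1-day-old Aedes aegypti larvae hatched overnight in water with liver powder. They were covered to limit drying, held at room temperature for 3 days, and each well was scored for mortality.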

Plasmodium falciparum [3] = assay: Antiplasmodium activity against chloroquine-sensitive Plasmodium falciparum PoW infected in human RBC assessed as parasite growth inhibition after 42 hrs by microculture radioisotope technique; assay type: functional, organism-based
Plasmodium falciparum [4] = assay: Antiplasmodium activity against chloroquine-resistant Plasmodium falciparum Dd2 infected in human RBC assessed as parasite growth inhibition after 42 hrs by microculture radioisotope technique; assay type: functional, organism-based; settings: Dd2, 42 h

Row | SMILES | inhibition (A2780) | IC50 (Plasmodium falciparum [1]) | further results
1 | C=CCC1(C(C)Cc2cc(OC)c(OC)c(OC)c2)C=C2OCOC2=CC1=O (stereo not drawn) | inactive |  | 
2 | C=CC[C@]12C[C@@]3(OCOC3=CC1=O)[C@H](C)[C@@H]2c1cc(OC)c(OC)c(OC)c1 | inactive | 7.7 µM | IC50 (Plasmodium falciparum [2]): 40.5 µM
3 | C=CCC1(C(C)Cc2cc(OC)c(O)c(OC)c2)C=C2OCOC2=CC1=O (stereo not drawn) | inactive |  | IC50 (Plasmodium falciparum [2]): 42.1 µM
4 | C=CCc1cc2c(c3c1O[C@H](c1cc(OC)c(OC)c(OC)c1)[C@H]3C)OCO2 (relative stereo) | inactive | 0.45 µM | mortality at 4000 µg/mL (Aedes aegypti): ≥ 80%; IC50 (Plasmodium falciparum [2]): 4.7 µM
5 | C=CCC1(C(C)Cc2ccc(O)c(OC)c2)C=C2OCOC2=CC1=O (stereo not drawn) | inactive |  | 
6 | C=CCc1cc(OC)c(O[C@]23C[C@@H](CC=C)C(=O)C=C2OCO3)c(OC)c1 | inactive |  | 
7 | C/C=C/c1cc(OC)c(OC(C)Cc2cc(OC)c(OC)c(OC)c2)c(OC)c1 (stereo not drawn) |  |  | IC50 (Plasmodium falciparum [3]): 12.4 µM; IC50 (Plasmodium falciparum [4]): 14.9 µM
8 | C=CCc1cc2c(c3c1O[C@H](c1ccc4c(c1)OCO4)[C@H]3C)OCO2 | inactive |  | 
9 | C=CC[C@@]12C[C@]3(OCOC3=CC1=O)[C@@H](C)[C@@H]2c1cc(OC)c(OC)c(OC)c1 | inactive |  | 
10 | C=CCc1cc2c(cc1O[C@@H](C)Cc1cc(OC)c(OC)c(OC)c1)OCO2 | inactive |  | mortality at 4000 µg/mL (Aedes aegypti): ≥ 80%
11 | C[C@@H]1CC[C@H]2[C@@H](C)C(=O)O[C@@H]3O[C@@]4(C)CC[C@@H]1[C@]32OO4 [ARTEMISININ] |  | 0.00082 µM | 
12 | C=CC[C@@]12C[C@]3(OCOC3=CC1=O)[C@@H](C)[C@@H]2c1cc(O)c2c(c1)OCO2 | inactive | 42 µM | IC50 (Plasmodium falciparum [2]): 28.4 µM
13 | C=CC[C@@]12C[C@]3(OCOC3=CC1=O)[C@@H](C)[C@@H]2c1ccc2c(c1)OCO2 | inactive | 14.6 µM | mortality at 4000 µg/mL (Aedes aegypti): ≥ 80%
14 | C=CCC1(C(C)Cc2ccc(OC)c(OC)c2)C=C2OCOC2=CC1=O (stereo not drawn) | inactive |  | 
15 | C=CCc1ccc(O[C@]23C[C@@H](CC=C)C(=O)C=C2OCO3)c(OC)c1 | inactive |  | 
16 | C=CC[C@@]12C[C@]3(OCOC3=CC1=O)[C@@H](C)[C@@H]2c1cc(OC)c2c(c1)OCO2 | inactive |  | 
17 | C=CC[C@]12C[C@@]3(OCOC3=CC1=O)[C@H](C)[C@@H]2c1cc(OC)c2c(c1)OCO2 | inactive | 4.1 µM | 
18 | C=CCc1cc(OC)c(O[C@@H](C)Cc2cc(OC)c(OC)c(OC)c2)c(OC)c1 | inactive | 3.3 µM | IC50 (Plasmodium falciparum [2]): 3.1 µM
